ChEMBL document CHEMBL4808214, “Structure-activity relationship studies in substituted sulfamoyl benzamidothiazoles that prolong NF-κB activation” (Bioorg Med Chem, 2021)
Calls of active or inactive are those of the source. No cut-off for these calls is given here.

Assays:
[1] = biological target: T1, Nuclear factor NF-kappa-B complex (Homo sapiens) (UniProt Q00653+P19838+Q04206); test: Activation of NF-kappaB in human THP1-Blue NF-kappaB cells co-expressing NFkappaB-inducible SEAP assessed as increase in SEAP activity at 5 uM measured after 20 hrs by quanti-blue based colorimetric assay relative to control; assay type: cell-based; settings: filed as activator
T1 sequence (P19838 whole entry, looked up): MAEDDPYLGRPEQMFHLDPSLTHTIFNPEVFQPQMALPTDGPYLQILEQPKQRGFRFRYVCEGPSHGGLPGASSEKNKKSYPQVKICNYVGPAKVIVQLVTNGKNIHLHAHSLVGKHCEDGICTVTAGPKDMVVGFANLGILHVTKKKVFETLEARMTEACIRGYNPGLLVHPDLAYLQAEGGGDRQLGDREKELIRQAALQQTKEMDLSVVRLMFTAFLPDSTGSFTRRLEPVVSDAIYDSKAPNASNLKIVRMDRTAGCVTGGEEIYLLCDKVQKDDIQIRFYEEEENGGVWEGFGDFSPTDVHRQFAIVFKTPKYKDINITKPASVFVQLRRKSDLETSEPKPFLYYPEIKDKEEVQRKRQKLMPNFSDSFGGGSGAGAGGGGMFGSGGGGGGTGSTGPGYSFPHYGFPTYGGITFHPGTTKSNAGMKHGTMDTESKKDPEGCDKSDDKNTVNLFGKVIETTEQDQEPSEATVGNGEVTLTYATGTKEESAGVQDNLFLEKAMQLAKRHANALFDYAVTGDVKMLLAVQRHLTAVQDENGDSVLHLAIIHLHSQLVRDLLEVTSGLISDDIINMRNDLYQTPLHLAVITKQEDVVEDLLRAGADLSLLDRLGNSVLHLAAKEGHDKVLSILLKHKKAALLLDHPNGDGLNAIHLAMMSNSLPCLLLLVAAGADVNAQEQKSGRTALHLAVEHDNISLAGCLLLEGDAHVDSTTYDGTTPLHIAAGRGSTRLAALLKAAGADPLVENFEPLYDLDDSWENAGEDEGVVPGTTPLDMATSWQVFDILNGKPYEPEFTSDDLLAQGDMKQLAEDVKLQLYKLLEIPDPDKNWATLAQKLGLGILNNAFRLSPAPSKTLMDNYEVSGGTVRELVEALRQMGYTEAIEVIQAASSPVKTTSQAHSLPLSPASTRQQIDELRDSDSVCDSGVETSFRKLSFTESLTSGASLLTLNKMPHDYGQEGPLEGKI
T1 sequence (Q00653 whole entry, looked up): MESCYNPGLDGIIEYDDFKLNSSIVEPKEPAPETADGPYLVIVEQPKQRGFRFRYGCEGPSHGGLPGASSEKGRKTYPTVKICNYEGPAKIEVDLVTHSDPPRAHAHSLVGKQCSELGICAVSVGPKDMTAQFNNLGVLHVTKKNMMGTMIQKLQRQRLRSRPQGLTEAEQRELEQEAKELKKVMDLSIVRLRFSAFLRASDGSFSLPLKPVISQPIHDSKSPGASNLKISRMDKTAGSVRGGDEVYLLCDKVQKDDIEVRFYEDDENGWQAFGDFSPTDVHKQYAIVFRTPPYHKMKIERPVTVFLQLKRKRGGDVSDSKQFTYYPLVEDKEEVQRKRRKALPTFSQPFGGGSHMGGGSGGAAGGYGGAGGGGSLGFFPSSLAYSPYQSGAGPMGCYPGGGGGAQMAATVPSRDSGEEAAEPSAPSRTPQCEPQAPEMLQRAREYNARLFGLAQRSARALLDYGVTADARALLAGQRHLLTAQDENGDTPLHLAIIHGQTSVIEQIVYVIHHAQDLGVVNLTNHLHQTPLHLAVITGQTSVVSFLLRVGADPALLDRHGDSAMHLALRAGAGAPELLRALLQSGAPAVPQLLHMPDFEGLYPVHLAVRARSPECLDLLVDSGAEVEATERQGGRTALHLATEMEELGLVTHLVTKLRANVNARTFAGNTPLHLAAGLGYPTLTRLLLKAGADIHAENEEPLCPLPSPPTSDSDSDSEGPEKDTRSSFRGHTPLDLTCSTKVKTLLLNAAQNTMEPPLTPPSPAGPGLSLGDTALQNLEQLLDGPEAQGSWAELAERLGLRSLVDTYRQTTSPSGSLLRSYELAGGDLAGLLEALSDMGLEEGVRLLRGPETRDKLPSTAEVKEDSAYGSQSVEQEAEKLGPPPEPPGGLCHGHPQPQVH
T1 sequence (Q04206 whole entry, looked up): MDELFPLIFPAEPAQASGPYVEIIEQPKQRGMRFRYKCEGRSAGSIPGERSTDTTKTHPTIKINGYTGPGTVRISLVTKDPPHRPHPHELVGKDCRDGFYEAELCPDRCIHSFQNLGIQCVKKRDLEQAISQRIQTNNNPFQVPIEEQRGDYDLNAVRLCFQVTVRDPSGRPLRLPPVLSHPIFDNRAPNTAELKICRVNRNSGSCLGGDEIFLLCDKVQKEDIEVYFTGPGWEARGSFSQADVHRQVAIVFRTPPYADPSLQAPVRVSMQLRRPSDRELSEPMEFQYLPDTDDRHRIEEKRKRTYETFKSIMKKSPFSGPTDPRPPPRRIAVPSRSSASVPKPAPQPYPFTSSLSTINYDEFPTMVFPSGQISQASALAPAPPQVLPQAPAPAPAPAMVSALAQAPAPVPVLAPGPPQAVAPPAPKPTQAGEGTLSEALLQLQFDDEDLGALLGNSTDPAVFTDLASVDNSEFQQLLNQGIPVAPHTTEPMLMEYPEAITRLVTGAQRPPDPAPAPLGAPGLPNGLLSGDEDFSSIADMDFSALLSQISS
In short: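 THP1-Blue NF-κB reporter cells plated at 10^5/well in RPMI with 10% FBS, penicillin/streptomycin and Normocin. Compound added at 5 μM final (0.5% DMSO), then incubated 20 h. Secreted SEAP in the supernatant was read colorimetrically with QuantiBlue at 630 nm. Two-point normalization set vehicle (0.5% DMSO) as 100% and a reference activator as 200%.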

THP-1 = test: Cytotoxicity against human THP-1 cells assessed as cell viability at 5 uM measured after 18 hrs by MTT assay relative to control; assay type: cell-based; settings: thp-1, 18 h
In short: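 THP-1 cells were plated at 10^5/well in RPMI with 10% FBS and penicillin/streptomycin, then given compound at 5 μM final (0.5% DMSO) for 18 h. MTT at 0.5 mg/mL was added for 4–6 h, followed by SDS/HCl lysis buffer overnight. Absorbance was read at 570 nm against a 650 nm reference. Viability was normalized to DMSO as 100%.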

[2] = biological target: T1, Nuclear factor NF-kappa-B complex (Homo sapiens); test: Activation of NF-kappaB in human THP-1 cells assessed as increase in IL-8 production in the presence of LPS at 5 uM measured by ELISA relative to control; assay type: cell-based; settings: filed as activator
In short: (§1)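 THP-1 cells and BMDCs from the femurs and tibias of C57BL/6 mice were treated overnight with compound (5 μM) or vehicle (0.5% DMSO), with or without LPS at 1 ng/mL. Secreted IL-8 (THP-1) and IL-12 (BMDC) in the supernatant were measured by ELISA.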

BMDC [3] = test: Activation of NF-kappaB in mouse BMDC cells assessed as enhanced IL-12 production in the presence of LPS at 5 uM measured by ELISA relative to control; assay type: cell-based; settings: filed as activator; in short: as §1
BMDC [4] = test: Activation of NF-kappaB in mouse BMDC cells assessed as enhanced IL-12 production at 5 uM measured by ELISA relative to control; assay type: cell-based; in short: as §1
Mus musculus = species: Mus musculus; test: Co-adjuvanticity in MPLA/OVA-immunized BALB/c mouse assessed as increase in ovalbumin specific IgG production at 50 nmol treated on day 0 and 21 measured after 28 days by ELISA; assay type: functional, organism-based; settings: time 28.0 day
In short: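 BALB/c mice aged 7–9 weeks, n=5 per group, were injected into the gastrocnemius muscle on days 0 and 21. Mice were bled on day 28 and OVA-specific IgG titers measured by ELISA. Groups were compared with one-way ANOVA and Dunnett's post hoc test.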

Row | Activity [1] | Activity [2] | Structure (SMILES) | Activity (THP-1) | Activity (BMDC [3]) | Activity (BMDC [4]) | Activity (Mus musculus)
1 | 254% | Active | Cc1ccc(Br)c(-c2csc(NC(=O)c3ccc(S(=O)(=O)N4CCCCC4)cc3)n2)c1 | 98% | Active | inactive | 
2 | 517% | Active | CCCC1CCN(S(=O)(=O)c2ccc(C(=O)Nc3nc(-c4cc(C)ccc4C)cs3)cc2)CC1 | 111% | Active | inactive | Active
3 | 393% | Active | CCCC#Cc1sc(NC(=O)c2ccc(S(=O)(=O)N3CCCCC3)cc2)nc1-c1cc(C)ccc1C | 106% | Active | inactive | Active
4 | 209% |  | Cc1ccc(C)c(-c2csc(NC(=O)c3ccc(S(=O)(=O)N4CCCCC4)c(Br)c3)n2)c1 | 90% |  |  | 
5 | 200% | Active | Cc1ccc(C)c(-c2csc(NC(=O)c3ccc(S(=O)(=O)N4CCCCC4)cc3)n2)c1 | 103% | Active | inactive | 
